Shown are actives, neighbours in structure and some others; about 1.9% of the full set was active somewhere.
MBD2 DNA inh: inhibitors of human MBD2 binding to methylated oligonucleotide; inhibition, % at 4.4 µM; actives 0.31% (n = 370,000); TR-FRET; Q9UBB5; in the data active = inhibition above about 13%
TDP2 absorb: TDP2 (human) inhibition, absorbance primary screen; recombinant TDP2, T5PNP hydrolysis, p-nitrophenol absorbance 415 nm; inhibition, % at 12.8 µM; actives 0.34% (n = 370,000); AID 720702;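 active = inhibition above the mean of all tested compounds plus 3 SD, set per campaign, cut at about 25% in these data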;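 note: 0% = DMSO with enzyme and 100% = buffer with substrate but no TDP2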
Target sequence (O95551 whole entry, looked up): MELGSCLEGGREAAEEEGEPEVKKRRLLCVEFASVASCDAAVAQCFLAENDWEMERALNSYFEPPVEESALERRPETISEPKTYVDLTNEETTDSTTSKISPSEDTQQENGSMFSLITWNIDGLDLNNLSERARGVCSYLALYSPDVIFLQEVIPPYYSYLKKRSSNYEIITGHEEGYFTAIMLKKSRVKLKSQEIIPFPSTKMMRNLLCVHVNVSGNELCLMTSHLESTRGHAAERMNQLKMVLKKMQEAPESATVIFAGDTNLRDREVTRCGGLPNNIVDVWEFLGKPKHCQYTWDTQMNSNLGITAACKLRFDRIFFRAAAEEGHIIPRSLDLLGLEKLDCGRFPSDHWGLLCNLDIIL
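System: recombinant human TDP2 / Amount: 120 nM TDP2 per well / Also added: 5 mM T5PNP chromogenic substrate / Doses: 12.8 µM single point, 1% DMSO / Incubation: 2 h at 37 °C / Detection: p-Nitrophenol epi absorbance / Evaluation: % inhibition relative to enzyme-containing and enzyme-free wells / Repeats: singlicate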
Rin1 Abl inh: human Rin1-Abl interaction inhibition; P00519+Q13671; TR-FRET Rin1/Abl binding, biochemical; inhibition, % at 7.35 µM; actives 0.4% (n = 360,000); AID 588664; in the data active = inhibition above about 5%, passing the limit was not always enough
UHRF1 binding: human UHRF1 methylated DNA binding inhibitors. UHRF1 binding to methylated oligo, TR-FRET. inhibition, % at 4.4 µM. actives 0.75% (n = 370,000); in the data active = inhibition above about 21%;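 note: UHRF1 SRA domain binding a hemimethylated CpG hairpin DNA probe; 0% = median of test compound wells and 100% = reference inhibitor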
LEDGF integ inh: blocks HIV-1 LEDGF/p75-dependent DNA integration | actives 0.64% (n = 370,000) | inhibition, % at 3.7 µM | TR-FRET IN-LEDGF/p75 DNA integration, Eu/Cy5;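 active = inhibition above the screen-wide mean plus 3 SD, cut at about 13% in these data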;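 note: signal is the Cy5 over europium emission ratio at 671 and 618 nm; 0% = plate median of compound wells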
IN multimer up: HIV-1 integrase multimerization activation, counter-screen; shares compounds with LEDGF integ inh; TR-FRET HIV-1 integrase multimerization, biochemical; activation, % at 7.7 µM; actives 17% (n = 2,000); in the data active = activation above about 8.9%
TR-FRET interf: TR-FRET optical interference, LEDGF/p75 integration counter-screen; shares compounds with LEDGF integ inh; TR-FRET optical interference counterscreen, HIV-1 IN multimerization; inhibition, % at 7.7 µM; 2,000 tested, under 10 active;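 active = inhibition above the mean over all tested compounds plus 3 SD, which no compound reached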;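 note: 0% = integrase with antibodies and DMSO and 100% = antibodies without integrase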
LEDGF integ conf: confirmation of HIV-1 LEDGF/p75-dependent integration inhibitors; actives 36% (n = 2,000); TR-FRET LEDGF/p75-dependent HIV-1 integration, biochemical; shares compounds with LEDGF integ inh; inhibition, % at 3.7 µM; in the data active = inhibition above about 14%
Starred values were filed as active, the others as inactive; . = no result shown.

SMILES	MBD2 DNA inh	TDP2 absorb	Rin1 Abl inh	UHRF1 binding	LEDGF integ inh	IN multimer up	TR-FRET interf	LEDGF integ conf
O=C(NCCc1ccccc1)c1ccc(NC(=O)C2CC2)cc1	0.9	-4.0	-2.9	-2.0	0.8	.	.	.
O=C(N/N=C\C=C\c1ccc([N+](=O)[O-])o1)c1cccs1	9.1	-15.7	-3.4	43.1*	35.9*	10.6*	-37.9	57.0*
COc1cc(C2C(C#N)=C(N)Oc3cc(C)oc(=O)c32)cc2c1OCO2 (configuration not stated)	9.2	8.7	-1.9	42.3*	20.5*	2.9	-14.5	14.0*
CCOC(=O)/C=C(\C)Sc1cc(=O)oc2ccccc12	-9.8	5.0	-3.3	-0.9	-0.2	.	.	.
Cc1cccc(NC(=S)N(CCN(C)C)C(C)c2ccccn2)c1 (configuration not stated)	4.2	4.3	-0.7	1.9	92.1*	-2.2	11.3	-4.7
CCCC(=O)C1=C(O)C(C(=O)OC)C(C)(C)CC1=NC(C)(C)C (configuration not stated)	0.5	10.4	-0.6	-3.5	-3.6	.	.	.
CCOC(=O)c1c(/N=C/c2ccc(C)cc2O)sc2c1CCC2	-3.6	21.5	-0.5	-0.3	-1.1	.	.	.
Cc1cc(C)c(OCC(=O)NCCCn2nc(C)cc2C)c(C)c1	4.4	-11.0	3.5	14.6	0.9	.	.	.
O=C(NCc1ccncc1)C1CCN(S(=O)(=O)c2cc(Cl)ccc2Cl)CC1	-0.8	4.3	2.9	0.6	20.5*	0.1	-0.5	-7.7
Cc1nc2c(O)c3c(c(O)c2nc1C)C1C=CC3CC1	-6.8	-6.6	0.2	6.1	21.3*	1.8	-6.0	2.4
CC(=O)NC(c1ccco1)c1cc(Cl)c2ccc(Cl)nc2c1O (configuration not stated)	-4.4	4.5	0.6	-6.2	43.6*	1.1	-5.6	5.5
COC(=O)[C@]12C[C@H](CC(=O)N3CCCCC3)C(=O)N(Cc3ccc(Cl)cc3Cl)C1=C[C@H](C(C)C)O[C@@H]2C1CC1	-6.8	1.6	.	-1.2	4.1	.	.	.
COC(=O)[C@]12C[C@H](CC(=O)NCc3ccc(C)o3)C(=O)N(Cc3ccc(Cl)cc3Cl)C1=C[C@H](C(C)C)O[C@@H]2C1CC1	3.8	-6.9	.	-1.6	4.2	.	.	.
CCOC(=O)c1c(C)[nH]c(C(=O)CN2CCN(CC)CC2)c1C	-1.4	10.2	1.8	3.3	6.0	.	.	.
O=C1c2ccccc2C(=O)c2c(Nc3ccc(CCO)cc3)ccc(O)c21	0.3	3.6	-0.5	0.5	15.3*	14.4*	-50.8	-0.4
CC(CCN1CCC(C(O)(c2ccccc2)c2ccccc2)CC1)Oc1ccc(C#N)c(F)c1 (configuration not stated)	-1.0	-4.8	.	-0.5	-3.1	.	.	.
Cc1csc(NC(=O)c2cc(-c3ccco3)nc3ccccc23)n1	5.4	-13.8	1.3	14.0	26.0*	11.2*	-56.2	48.0*
Cc1cccc(-c2cc(N3CCCN(C)CC3)n3nccc3n2)c1	-7.1	4.9	-1.7	4.2	1.1	.	.	.
CC(=O)NC(c1ccco1)c1cc(Cl)c2ccccc2c1O (configuration not stated)	1.3	1.2	-0.2	0.3	-1.1	.	.	.
COc1cc(N(C(C)=O)c2ccc(O)c(C(=O)O)c2)c2ncccc2c1	-6.8	-6.0	7.0	-3.1	15.9*	-0.1	0.3	26.3*
CNc1ccc(Br)cc(C(=O)/C=C/c2cccc(OC)c2OC)c1=O	-5.7	2.1	2.8	1.4	15.6*	2.2	-11.2	27.1*
NS(=O)(=O)c1ccc(NC(=O)CSc2nnc(-c3cccs3)o2)cc1	-1.9	-5.0	.	-1.6	0.7	.	.	.
Cc1cc(=O)n2nc(N3CCCC(C(=O)N4CCOCC4)C3)sc2n1 (configuration not stated)	-2.3	2.5	0.6	3.6	-1.7	.	.	.
Cc1ccc(NC(=O)CSc2ccc3nnc(CCNC(=O)c4ccccc4)n3n2)c(C)c1	-6.4	-5.7	-1.8	-0.5	43.4*	0.5	-2.5	-4.0
COC(=O)/C(C#N)=C/c1ccc(OC(=O)c2ccccn2)cc1	0.1	-1.9	-1.2	1.3	14.3*	0.5	-2.3	-0.4

Bioassay records from PubChem.
